Broadly, the inhibition is the drop in the measured response relative to a control, in per cent.

The results in this text go back to ChEMBL document CHEMBL1123408, “Influence of alkyl-chain fluorination on the action of mammary tumor inhibiting 2,3-bis(hydroxyphenyl)butanes and 2,3-bis(hydroxyphenyl)but-2-enes” (1986).

In test [1] the target is T1, Estrogen receptor (Mus musculus) (UniProt O08537+P19785). The test is described as follows: Uterotrophic effect in BD2F mice bearing transplantable hormone dependent MXT at 8 mg dose. The format is functional, tissue-based. The settings on record: Uterus. In outline:
(§1)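 MXT-bearing female BD2F1 mice (10 per group) dosed sc in olive oil three times weekly for 6 weeks from the day after tumor transplantation. Uteri excised at sacrifice and dry weight determined; values given as mean ± SD.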

The species named for test [2] is Mus musculus. The test is described as follows: Relative average tumor wet weight in treated compared to untreated mice at 8 mg dose. The format is functional. The method, boiled down: (§2)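 Syngeneic female BD2F1 mice (8–10 weeks) received sc trocar implants of 1–2-mm³ MXT tumor pieces, 10 per group. Treatment began the next day: sc doses in olive oil (solution or suspension), three times weekly for 6 weeks. Tamoxifen-treated control group included. Tumor wet weight measured at sacrifice; expressed as % T/C versus untreated controls.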

The target in test [3] is T1, Estrogen receptor (Mus musculus). The test is described as follows: (§3) Uterotrophic effect in mice at 10 ug dose. The arrangement: unit not given here. Conditions: Uterus. Format: functional, tissue-based. In outline: (§4)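 Immature female NMRI mice, 20 days old, 10 per group, given daily sc injections of 0.1 mL olive oil solution for 3 days. Uteri removed 24 h after the last dose, fixed in Bouin's solution, washed, dried and weighed. Antiestrogenic testing measured inhibition of estrone-stimulated uterine growth.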

Test [4] has the same target. The test is described as follows: Uterotrophic effect in BD2F mice bearing transplantable hormone dependent MXT at 1.33 mg dose. The format is functional, tissue-based. The settings on record: Uterus. The method, boiled down: as §1
Test [5] shares this target. The test is described as follows: (§5) Uterotrophic effect in mice at 1 ug dose. Format: functional, tissue-based. Also noted: unit not given here. Conditions: Uterus. The method, boiled down:
as §4

The species named for test [6] is Mus musculus. Nature of the test: Relative average tumor wet weight in treated compared to untreated mice at 4 mg dose. Format: functional. The method, boiled down:
as §2

The target of test [7] is T1, Estrogen receptor (Mus musculus). The test is described as follows: Uterotrophic effect in BD2F mice bearing transplantable hormone dependent MXT at 4 mg dose. Format: functional, tissue-based. The settings on record: Uterus. The method, boiled down:
as §1

For test [8] the target is unchanged. Nature of the test: (§6) Uterotrophic effect in mice at 0 ug dose. The settings on record: Uterus. Also noted: unit not given here. The format is functional, tissue-based. The method, boiled down:
as §4

Test [9] is filed under the species Mus musculus. Nature of the test: Relative average tumor wet weight in treated compared to untreated mice at 1.33 mg dose. The format is functional. In outline: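 MXT mammary tumor pieces of 1-2 mm³ from syngeneic donors were implanted sc by trocar into female BD2F₁ mice aged 8-10 weeks (20.0 ± 1.7 g), groups of 10. From the next day, compound in olive oil was given sc three times weekly for 6 weeks. Tumor wet weight was measured at the end and expressed as % T/C.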

Test [10] deals with T1, Estrogen receptor (Mus musculus). Nature of the test: (§7) Uterotrophic effect in mice at 0.1 ug dose. Format: functional, tissue-based. The arrangement: unit not given here. The settings on record: Uterus. In outline: as §4
Test [11] relates to Rattus norvegicus. Nature of the test: Percent progression in DMBA-Induced Hormone-Dependent Mammary Carcinoma model in rats at 5 mg/kg dose. Format: functional.
Test [12] concerns Rattus norvegicus. Nature of the test: Percent partial remission in DMBA-Induced Hormone-Dependent Mammary Carcinoma in rats at 5 mg/kg dose. Format: functional.
Test [13] relates to Rattus norvegicus. Nature of the test: Percent unchanged tumors in DMBA-Induced Hormone-Dependent Mammary Carcinoma in rats at 2 mg/kg dose. The format is functional.
The test system of test [14] is Rattus norvegicus. The test is described as follows: Percent unchanged tumors in DMBA-Induced Hormone-Dependent Mammary Carcinoma in rats at 5 mg/kg dose. Format: functional.
Test [15] deals with T1, Estrogen receptor (Mus musculus). The test is described as follows: Uterotrophic effect in mice at 25 ug dose. Conditions: Uterus. The format is functional, tissue-based. The arrangement: unit not given here. In outline: as §4
The target is the same in test [16]. Nature of the test: Uterotrophic effect in mice at 1000 ug dose. The arrangement: unit not given here. The format is functional, tissue-based. Conditions: Uterus. In outline: as §4
Test [17] has the same target. Nature of the test: (§8) Uterotrophic effect in mice at 100 ug dose. Format: functional, tissue-based. Conditions: Uterus. In outline:
as §4

Test [18] shares this target. Nature of the test: Anti-uterotrophic effect in mice at 10 ug dose. The format is functional. In outline:
(§9)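 Immature female NMRI mice, 20 days old (14.5 ± 1.2 g), randomized into groups of 10. Each received a daily sc injection of compound in 0.1 mL olive oil for 3 days, given together with estrone. Uteri were taken 24 h after the last injection, fixed in Bouin's solution, washed, dried and weighed. The read-out was inhibition of estrone-stimulated uterine growth.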

The subject of test [19] is Rattus norvegicus. Nature of the test: Percent complete remission in DMBA-Induced Hormone-Dependent Mammary Carcinoma in rats at 2 mg/kg dose. Format: functional.
The species named for test [20] is Mus musculus. The test is described as follows: Relative average tumor wet weight in treated compared to untreated mice at 20 mg dose. Format: functional. In outline:
as §2

The target in test [21] is T1, Estrogen receptor (Mus musculus). The test is described as §8. Format: functional, tissue-based. The arrangement: unit not given here. The settings on record: Uterus. The method, boiled down:
as §4

The test system of test [22] is Rattus norvegicus. The test is described as follows: Percent partial remission in DMBA-Induced Hormone-Dependent Mammary Carcinoma in rats at 2 mg/kg dose. Format: functional.
Test [23] concerns the target T1, Estrogen receptor (Mus musculus). Nature of the test: Uterotrophic effect in BD2F mice bearing transplantable hormone dependent MXT at 20 mg dose. The format is functional, tissue-based. The settings on record: Uterus. The method, boiled down: as §1
For test [24], the system named is Rattus norvegicus. The test is described as follows: Percent change in total tumor area in DMBA-Induced Hormone-Dependent Mammary Carcinoma rats at 5 mg/kg dose. The format is functional.
The subject of test [25] is Rattus norvegicus. Nature of the test: Percent change in body weight in DMBA-Induced Hormone-Dependent Mammary Carcinoma rats at 5 mg/kg dose. The format is functional.
Test [26] has as its target T1, Estrogen receptor (Mus musculus). Described as §6. The format is functional, tissue-based. Conditions: Uterus. Also noted: unit not given here. The method, boiled down: as §4
The source holds these as a separate data set.

Test [27] has the same target. Nature of the test: Anti-uterotrophic effect in mice at 25 ug dose. The format is functional. In outline:
as §9

Test [28] concerns Rattus norvegicus. The test is described as follows: Percent change in total tumor area in DMBA-Induced Hormone-Dependent Mammary Carcinoma rats at 2 mg/kg dose. Format: functional.
The test system of test [29] is Rattus norvegicus. Nature of the test: Initial tumor number in DMBA-Induced Hormone-Dependent Mammary Carcinoma in rats at 5 mg/kg dose. Format: functional.
Test [30] relates to Rattus norvegicus. The test is described as follows: Percent progression in DMBA-Induced Hormone-Dependent Mammary Carcinoma in rats at 2 mg/kg dose. The format is functional.
In test [31] the target is T1, Estrogen receptor (Mus musculus). The test is described as §3. Format: functional, tissue-based. The settings on record: Uterus. In outline:
as §4

For test [32] the target is unchanged. Nature of the test: Anti-uterotrophic effect in mice at 1 ug dose. Format: functional. In outline: as §9
Test [33] shares this target. Described as §7. Conditions: Uterus. The format is functional, tissue-based. The method, boiled down: as §4
Test [34] shares this target. Nature of the test: Anti-uterotrophic effect in mice at 100 ug dose. Format: functional. In outline:
as §9

Test [35] relates to Rattus norvegicus. The test is described as follows: Final tumor number in DMBA-Induced Hormone-Dependent Mammary Carcinoma in rats at 2 mg/kg dose. Format: functional.
Test [36] addresses T1, Estrogen receptor (Mus musculus). The description is as §5. The format is functional, tissue-based. The settings on record: Uterus. The method, boiled down: as §4
Test [37] concerns Rattus norvegicus. Nature of the test: Initial in tumor number in DMBA-Induced Hormone-Dependent Mammary Carcinoma in rats at 2 mg/kg dose. Format: functional.
Test [38] relates to Rattus norvegicus. The test is described as follows: Percent complete remission in DMBA-Induced Hormone-Dependent Mammary Carcinoma in rats at 5 mg/kg dose. Format: functional.
Test [39] deals with Rattus norvegicus. The test is described as follows: Percent change in body weight in DMBA-Induced Hormone-Dependent Mammary Carcinoma rats at 2 mg/kg dose. Format: functional.
In test [40] the test system is Rattus norvegicus. Nature of the test: Final tumor number in DMBA-Induced Hormone-Dependent Mammary Carcinoma in rats at 5 mg/kg dose. The format is functional.

T1 sequence (O08537 whole entry, looked up): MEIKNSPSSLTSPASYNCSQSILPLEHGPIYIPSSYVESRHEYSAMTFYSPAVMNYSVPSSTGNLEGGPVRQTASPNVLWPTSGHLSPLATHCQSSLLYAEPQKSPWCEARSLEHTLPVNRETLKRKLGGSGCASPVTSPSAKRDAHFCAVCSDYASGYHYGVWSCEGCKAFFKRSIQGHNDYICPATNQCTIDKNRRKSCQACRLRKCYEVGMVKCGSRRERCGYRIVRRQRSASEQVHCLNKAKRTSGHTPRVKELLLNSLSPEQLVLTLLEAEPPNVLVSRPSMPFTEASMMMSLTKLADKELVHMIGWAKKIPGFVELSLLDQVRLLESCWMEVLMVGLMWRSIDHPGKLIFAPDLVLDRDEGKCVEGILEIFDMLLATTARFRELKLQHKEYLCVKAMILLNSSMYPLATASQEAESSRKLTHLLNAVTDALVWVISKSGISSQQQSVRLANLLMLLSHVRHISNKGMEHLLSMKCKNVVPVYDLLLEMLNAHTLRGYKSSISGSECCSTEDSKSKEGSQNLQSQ
T1 sequence (P19785 whole entry, looked up): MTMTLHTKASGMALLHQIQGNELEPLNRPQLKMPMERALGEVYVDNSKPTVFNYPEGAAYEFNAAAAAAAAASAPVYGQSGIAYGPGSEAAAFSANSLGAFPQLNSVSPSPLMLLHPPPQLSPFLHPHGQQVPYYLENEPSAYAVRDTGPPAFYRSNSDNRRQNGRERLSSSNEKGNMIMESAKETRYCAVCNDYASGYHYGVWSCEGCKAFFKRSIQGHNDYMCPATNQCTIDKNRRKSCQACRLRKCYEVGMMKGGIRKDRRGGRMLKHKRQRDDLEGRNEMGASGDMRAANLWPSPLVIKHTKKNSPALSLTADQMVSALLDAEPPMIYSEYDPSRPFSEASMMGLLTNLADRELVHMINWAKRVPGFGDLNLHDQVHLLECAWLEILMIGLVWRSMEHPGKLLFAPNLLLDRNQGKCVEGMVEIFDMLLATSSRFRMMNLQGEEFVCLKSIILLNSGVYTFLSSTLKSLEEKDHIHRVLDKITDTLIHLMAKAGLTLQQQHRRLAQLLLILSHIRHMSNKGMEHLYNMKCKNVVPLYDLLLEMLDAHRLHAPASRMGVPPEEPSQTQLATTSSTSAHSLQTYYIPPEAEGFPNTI

Take `Oc1ccc(/C(=C(/c2ccc(O)cc2)C(F)(F)F)C(F)(F)F)cc1`: the Effect came out at 169 in test [1]; 38.2 in [3]; 182 in test [4]; 52.6 in [5]; 179 in [7]; 13.7 in test [8]. The same compound displayed an Effect in test [10] of 56.4. For the same compound, the TC is on record as 5.2% in the test filed under Mus musculus [2], 5.5% in the test filed under Mus musculus [6] and 10.4% in the test listed under Mus musculus [9].

In the case of `Oc1cccc([C@H]([C@H](c2cccc(O)c2)C(F)(F)F)C(F)(F)F)c1`, the Change in weight was 38% with Rattus norvegicus [11], -0.4% in the test on Rattus norvegicus [25] and -1.1% with Rattus norvegicus [39]. The Tumors in the test on Rattus norvegicus [12] stood at 12%; in the test on Rattus norvegicus [13], 28%; in the test on Rattus norvegicus [14] it was 29%; in the test with Rattus norvegicus [19], 15%; in the test with Rattus norvegicus [22], 10%; in the test with Rattus norvegicus [30], 47%. The compound further had a Tumors in the test with Rattus norvegicus [38] of 21%. Moreover, the Effect came out at 28.8 in test [15]; 36 in test [16]; 36.7 in test [17]; 19.8 in [3]; 34.8 in test [21]; 15.4 in test [5]. For the same compound, the Effect was 90.1 in test [23]; 13.3 in [26]; 32 in [31]; 10.1 in [33]; 84 in test [7]; 31.4 in test [36]. For the same compound, the Effect in test [8] is 10.8; in test [10] it was 10.1. Besides, the inhibition in [18] came out at 34.5%; in [27] it was 45.5%; in test [32], 36.6%; in test [34], 18%. Further, the values for the TC in the test filed under Mus musculus [20] and in the test filed under Mus musculus [6] were 10.9% and 23.9%, respectively. Further, the “Change in tumor area %” value is listed as 166% with Rattus norvegicus [24] and 165% in the test on Rattus norvegicus [28]. Moreover, the No. of tumors in the test with Rattus norvegicus [29] is 23; in the test with Rattus norvegicus [35] it was 19; in the test with Rattus norvegicus [37] it was 21; in the test on Rattus norvegicus [40], 11.
